# M4 PAM = human M4 muscarinic receptor positive allosteric modulators, primary screen, CHO-K1 cells, Fluo-8 calcium fluorescence | AID 624126, 2012 | activation, % at 3 µM | 360,000 compounds, 0.4% hits | CHO-K1 hM4/Gqi5, ACh EC20; 0% = ACh EC20, 100% = maximal ACh | Muscarinic acetylcholine receptor M4 (Homo sapiens), P08173;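 active means activation above its plate's cutoff, the mean activation of sample wells plus 3 SD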
# Target sequence (P08173 whole entry, looked up): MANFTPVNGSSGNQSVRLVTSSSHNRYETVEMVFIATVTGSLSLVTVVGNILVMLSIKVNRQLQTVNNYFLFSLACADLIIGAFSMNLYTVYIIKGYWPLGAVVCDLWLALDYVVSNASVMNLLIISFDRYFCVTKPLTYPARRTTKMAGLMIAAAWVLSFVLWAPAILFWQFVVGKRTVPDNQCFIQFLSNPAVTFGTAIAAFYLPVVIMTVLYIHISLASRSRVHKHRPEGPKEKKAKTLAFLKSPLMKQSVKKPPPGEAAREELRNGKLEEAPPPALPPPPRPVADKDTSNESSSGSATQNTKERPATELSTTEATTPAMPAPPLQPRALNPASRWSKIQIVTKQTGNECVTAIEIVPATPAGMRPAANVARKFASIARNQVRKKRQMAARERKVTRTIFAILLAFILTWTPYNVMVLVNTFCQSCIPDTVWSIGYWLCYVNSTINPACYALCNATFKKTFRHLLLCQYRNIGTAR
# CHRM5 PAM = human M5 muscarinic receptor positive allosteric modulators, primary screen, CHO-K1 cells, Fluo-8 calcium fluorescence; activation, % at 3 µM; CHO-K1 hM5, ACh EC20 PAM; 0% = ACh EC20, 100% = ACh EC100; Muscarinic acetylcholine receptor M5 (Homo sapiens), P08912; 360,000 compounds, 0.3% hits; AID 624038, 2012;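 active means activation above the run cutoff, the mean activation of all test compounds plus 3 SD, cut at about 18% in these data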
#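 System: CHO-K1 cell line with stable human muscarinic M5 receptor expression | Also added: EC20 acetylcholine as agonist stimulus | Compound: One concentration, 3 µM final (nominal) | Timing: Fluo-8 loading 80 min at 37 °C plus 30 min room temperature | Measured by: Fluo-8 calcium dye fluorescence, kinetic read | Read-out basis: % activation, ACh-normalized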
# M5 ag = human M5 muscarinic receptor agonists, primary screen, CHO-K1 cells, Fluo-8 calcium fluorescence. CHO-K1 hM5 cells; 0% DMSO wells, 100% maximal acetylcholine response. activation, % at 3 µM. 360,000 compounds, 0.19% hits. AID 624037, 2012;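 active means activation above the run's mean over test compounds plus 3 SD, cut at about 23% in these data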;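 further: signal is peak over basal fluorescence ratio across the kinetic read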
# M4 antag = human M4 muscarinic receptor antagonists, primary screen, CHO cells, Fluo-8 calcium fluorescence; Muscarinic acetylcholine receptor M4 (Homo sapiens), P08173; CHO-hM4 cells, ACh EC80; inhibition, % at 3 µM; 360,000 compounds, 0.73% hits; AID 624125, 2012;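 active means inhibition above its plate's cutoff, the mean inhibition of sample wells plus 3 SD, cut at about 27% in these data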;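 further: 0% = acetylcholine EC80 with DMSO and 100% = DMSO without agonist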
# M4 ag = human M4 muscarinic receptor agonists, primary screen, CHO-K1 cells, Fluo-8 calcium fluorescence | Muscarinic acetylcholine receptor M4 (Homo sapiens), P08173 | 360,000 compounds, 0.14% hits | CHO-K1 hM4/Gqi5; vehicle 0%, full acetylcholine response 100% | activation, % at 3 µM;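 active means activation above the run mean over all test wells plus 3 SD, cut at about 32% in these data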;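 further: peak over basal fluorescence ratio per well then scaled between controls; 0% = DMSO wells and 100% = acetylcholine at EC100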
# CHRM5 antagonist = human M5 muscarinic receptor antagonists, primary screen, CHO cells, Fluo-8 calcium fluorescence | Muscarinic acetylcholine receptor M5 (Homo sapiens), P08912 | CHO-hM5 cells, ACh EC80 | inhibition, % at 3 µM | 360,000 compounds, 0.59% hits;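 active means inhibition above a per-plate cutoff, the mean of that plate's test compounds plus 3 SD, cut at about 27% in these data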;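 further: 0% = acetylcholine EC80 with DMSO and 100% = DMSO without agonist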
# Active calls of the source: *; ! = not confirmed by another sample. Only some compounds are listed: those with a hit (about 1.8% of all), similar ones and a draw of the others.
SMILES,M4 PAM,CHRM5 PAM,M5 ag,M4 antag,M4 ag,CHRM5 antagonist
CS(=O)(=O)N(CC(=O)Nc1cc(Cl)ccc1Cl)c1ccccc1,4,2,-3,5,0,-3
CCN(CC)c1ccc2cc(C(=O)c3cccs3)c(=O)oc2c1,-19,-24,52*,33*,65*,39*
COC(=O)C1C(O)=C(C=Nc2ccc3ccccc3c2)C(=O)CC1(C)C (configuration not stated),-3,8,-2,8,0,2
COc1cc(C(=O)NNC(=O)COc2ccc(Br)cc2)ccc1OCC(=O)N1CCOCC1,9,6,5,3,1,10
Nc1cc(=O)[nH]c(SCC(=O)Nc2cccnc2Cl)n1,22*,-7,-3,-26,4,10
O=S(=O)(c1cccc(Br)c1)N1CCN(C(=S)NCC2CCCO2)CC1 (configuration not stated),7,-4,0,-23,5,4
Fc1ccc(-c2[nH]ncc2CN2CCN(c3ccc(F)cc3)CC2)cc1,-4,2,31*,2,9,5
Cc1ccc(C)c(S(=O)(=O)N2CCC(c3nc4c(nnn4Cc4ccc(F)cc4)c(=O)[nH]3)CC2)c1,-22,1,-3,49*,0,4
CCN(CC)C(=O)C1=C(C)N(Cc2ccc(F)cc2)C(=O)C(CC(=O)NCC2CCCCC2)C1 (configuration not stated),7,0,-3,-10,0,-2
COCCN(CC(=O)NC1CCCCC1)C(=O)/C=C/C(=O)c1ccc(OC)cc1O,-5,10,3,18,2,12
Nc1ccc(S(=O)(=O)N2CCc3ccccc32)cc1,-2,-1,-2,12,1,7
COc1ccc(C(=O)Oc2cc3c4c(c2)C(C)=CC(C)(C)N4C(=O)C3=O)cc1OC,4,-7,12,5,2,7
COc1ccc(C(O)c2nc(-c3ccc(N(C)C)cc3)cs2)cc1 (configuration not stated),-14,-11,13,9,38*,2
O=C(CCC(=O)OCC(=O)c1cccc([N+](=O)[O-])c1)Nc1ccccc1Cl,3,4,0,4,1,-7
Cc1cccc(OCCSc2nc(N)cc(N)n2)c1,-9,-7,-4,5,1,15
NNC1=N[C@H]2CS(=O)(=O)C[C@H]2S1,24*,9,-1,-5,1,-2
CCN1CCN(C(=O)c2ccc(Cl)c(S(=O)(=O)N(C)c3ccccc3)c2)CC1,20*,5,0,-1,3,-2
COc1ccccc1NS(=O)(=O)c1cc(C(=O)N2CC(C)CC(C)C2)ccc1C (configuration not stated),-5,1,-2,-2,-1,2
Cc1ccc(S(=O)(=O)N2CCN(C(=O)c3c(-c4ccccc4)noc3C)CC2)c(C)c1,-5,4,-1,-4,2,-3
CCCCNc1c(-c2ccc(OC)c(SC(C)CC)c2)nc2cc(C)ccn12 (configuration not stated),-11,-22,-4,31*!,12,8
O=C(NNC(=S)NC(=O)C12CC3CC(CC(C3)C1)C2)c1ccncc1,-29,-16,28*,12,76*,12
COc1ccccc1NC(=O)COC(=O)C1=NN(c2ccccc2)C(=O)CC1,16,19*,3,-1,1,-3
CCN(CC)CC#CCC(O)(c1ccccc1)C1CCCC1 (configuration not stated),-21,-23,-6,95*,1,95*
Cc1cc(C)[n+]2[nH]c(N)c(N=Nc3ccccc3)c2n1,10,22*,3,1,2,-17
Cc1nc2cc(NC(=O)N3CCN(c4ccccn4)CC3)ccc2o1,-4,-3,1,5,1,-2
SMILES,M4 PAM,CHRM5 PAM,M5 ag,M4 antag,M4 ag,CHRM5 antagonist
CCn1cc(/C=N/NC(=O)c2ccc3c(c2)OCO3)cn1,4,-4,-2,-2,1,4
OC[C@H]1O[C@@H](c2nc(-c3ccc(C4OCCO4)cc3)no2)[C@H](O)[C@@H]1O,4,-3,0,-6,0,9
O=C(CSc1nnnn1-c1ccccc1)NCc1cccs1,6,20*,3,-7,1,-17
O=C(c1ccccc1)c1ccc2ccccc2c1,2,-8,0,-10,-2,14
O=C(Nc1ccc2nc(-c3ccco3)c(-c3ccco3)nc2c1)N1CCN(c2ccccn2)CC1,-15,20*,2,8,12,25
CC(=NNC(=O)c1ccncc1)c1ccccc1O,3,17,5,-3,2,-5
C[N+]1(C)CCC(=C(c2ccccc2)c2ccccc2)CC1,-17,-19,-2,100*,0,99*
CC[C@H](C)[C@H]1CNC(=S)N1CC1CCN(CCCCc2ccccc2)CC1,-15,-18,-3,37*,1,20
CC1(C(=O)NS(=O)(=O)C2CC2)CCCN(C(=O)C2(c3ccc(Cl)cc3)CCCC2)C1 (configuration not stated),-4,2,-1,1,0,1
CC(=O)/C=C1\SC(CC(=O)O)C(=O)N1c1ccccc1 (configuration not stated),22*,12,-1,-12,1,-8
CCN(CC(=O)NCc1ccc(F)cc1)C(=O)c1cccnc1SC,-9,12,-1,-10,1,5
Cc1cccc(NC(=O)CCNC(=O)c2ccc(Br)cc2)c1C,0,-3,-2,-3,1,14
N#C/C(=C\c1ccc(Sc2nc3ccccc3[nH]2)o1)c1ccccc1,-10,-13,2,8,10,14
CC(=O)Nc1ccc(NC(=O)c2cc[n+]([O-])cc2)cc1,-7,-6,-3,4,1,29*
CCOC(=O)c1ccc(NC(=O)CSc2nc3ncccc3[nH]2)cc1,4,-8,4,-16,5,7

# Screening data as filed in PubChem.
